Here are results for 17 molecules from ChEMBL document CHEMBL1129424, “Heterocyclic amides: inhibitors of acyl-CoA:cholesterol O-acyl transferase with hypocholesterolemic activity in several species and antiatherosclerotic activity in the rabbit” (J Med Chem, 1996).

In general, IC50 refers to the concentration that gives 50% inhibition. A low value points to inhibition by little substance. By inhibition is commonly meant the drop in the measured response relative to a control, in per cent. A lower inhibition goes with little suppression.

In assay [1] the target is T1, Sterol O-acyltransferase 1 (Rattus norvegicus, UniProt O70536).
T1 sequence (O70536 whole entry): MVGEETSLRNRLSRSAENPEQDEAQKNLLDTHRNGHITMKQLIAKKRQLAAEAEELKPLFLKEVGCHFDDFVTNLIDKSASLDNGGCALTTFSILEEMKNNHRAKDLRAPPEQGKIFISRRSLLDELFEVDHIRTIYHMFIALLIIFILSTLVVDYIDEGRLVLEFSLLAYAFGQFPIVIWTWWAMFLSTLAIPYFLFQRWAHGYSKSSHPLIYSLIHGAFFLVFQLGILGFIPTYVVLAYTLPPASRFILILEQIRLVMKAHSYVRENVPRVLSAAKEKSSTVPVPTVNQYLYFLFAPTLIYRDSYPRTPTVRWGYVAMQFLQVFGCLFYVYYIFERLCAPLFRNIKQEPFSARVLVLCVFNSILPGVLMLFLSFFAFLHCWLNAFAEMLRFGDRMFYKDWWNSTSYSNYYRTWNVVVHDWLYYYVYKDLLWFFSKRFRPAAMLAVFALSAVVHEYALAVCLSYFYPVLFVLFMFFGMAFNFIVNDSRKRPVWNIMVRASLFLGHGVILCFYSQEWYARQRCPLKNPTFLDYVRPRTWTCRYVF
Kind of assay: Inhibition of Acyl coenzyme A:cholesterol acyltransferase 1 from rat liver microsomes. The method in brief: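 Microsomes isolated from livers of cholesterol-fed rats were incubated with compound and [1-14C]oleoyl-CoA to measure ACAT inhibition; IC50 reported in μM.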
(Liver microsomes are vesicles of endoplasmic reticulum, rich in cytochrome P450 enzymes.)

Assay [2] has as its system Rattus norvegicus. Nature of the assay: Percent change in total cholesterol in the acute cholesterol-fed rat model (APCC) of hypercholesterolemia at 30 mg/Kg. The assay is classed as functional. In a few lines:
(§1)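 Acute rat model: compound given by gavage at 30 or 3 mg/kg in 1.5% carboxymethylcellulose/0.2% Tween-20 in water (3-4 pm). Rats then fed overnight a diet with 5.5% peanut oil, 1.5% cholesterol, 0.5% cholic acid. Result is percent decrease in plasma total cholesterol versus controls.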

The subject of assay [3] is Rattus norvegicus. Kind of assay: Percent change in total cholesterol in the acute cholesterol-fed rat model (APCC) of hypercholesterolemia at 3 mg/Kg. It is filed as functional. In a few lines: as §1
Assay [4] is described as follows: Acyl coenzyme A:cholesterol acyltransferase inhibition in cell culture measured in murine IC-21 macrophages. In a few lines:
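Murine IC-21 macrophages preincubated 16 h in serum-free DMEM with albumin (20 μM) and phosphatidylserine/cholesterol vesicles; then compound in DMSO for 1 h, then 14C-sodium oleate added for 4 more h. Lipids extracted in hexane/2-propanol with [14C]cholesterol internal standard; neutral lipids separated by TLC, phosphorimaged; protein by Lowry. IC50 is the concentration giving 50% inhibition.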

For assay [5], the species on record is Rattus norvegicus. Nature of the assay: Compound was tested for the percent change in total cholesterol (TC) by chronic rat model. The assay is classed as functional.
For assay [6], the target named is T2, Sterol O-acyltransferase 1 (Rattus norvegicus) (UniProt O70536).
T2 sequence (whole entry): T1 sequence (O70536 whole entry)
Kind of assay: Inhibition of rat liver microsomal Acyl coenzyme A:cholesterol acyltransferase 1 from rabbit plasma after an oral dose of 25 mg/kg. It is filed as cell-free. In a few lines:
(§2)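 Male New Zealand white rabbits conditioned to meal feeding for 1 week, then given a meal containing drug at 25 mg/kg in 3% peanut oil/3% coconut oil vehicle. Plasma was sampled at 0, 1, 2 and 4 h and extracted into hexane, then redissolved in chloroform/methanol (2:1). It was assayed for liver microsomal ACAT inhibition against standards of compound spiked into rabbit plasma in DMSO.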

The test system of assay [7] is Oryctolagus cuniculus. Nature of the assay: Percent change in plasma triglyceride levels at dose 25 mg/Kg in rabbits. The assay is classed as functional. In a few lines: (§3)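 Injured cholesterol-fed rabbits: diet of 0.5% cholesterol, 3% peanut oil, 3% coconut oil for 9 weeks (1 week before, 8 weeks after surgery), producing thoracic aortic and iliac-femoral lesions. Doses 1, 5 or 25 mg/kg. Thoracic aortic lesion coverage, plasma total cholesterol and triglycerides given as percent change versus control; Student's t-test, p < 0.05.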

Assay [8] deals with Oryctolagus cuniculus. Nature of the assay: Percent change in plasma total cholesterol at dose 25 mg/Kg in rabbits. It is filed as functional. In a few lines: as §3
Assay [9] relates to Oryctolagus cuniculus. Nature of the assay: Percent change in lesion coverage relative to control in the thoracic aorta at dose 25 mg/Kg in rabbits. It is filed as functional. In a few lines: as §3
Assay [10] deals with T2, Sterol O-acyltransferase 1 (Rattus norvegicus). Nature of the assay: Compound at 5 mg/Kg was tested for the inhibition of rat liver microsomal Acyl coenzyme A:cholesterol acyltransferase 1 in plasma drawn from chow fed rabbits. It is filed as cell-free.
Assay [11] has as its system Oryctolagus cuniculus. Kind of assay: Percent change in plasma triglyceride levels at dose 5 mg/Kg in rabbits. It is filed as functional. In a few lines: as §3
Assay [12] relates to Oryctolagus cuniculus. Nature of the assay: Percent change in lesion coverage relative to control in the thoracic aorta at dose 5 mg/Kg in rabbits. It is filed as functional. The method in brief:
as §3

Assay [13] concerns Oryctolagus cuniculus. Kind of assay: Percent change in TC relative to untreated controls at 5 mg/Kg in cholesterol fed rabbits (CFR).
Assay [14] concerns Oryctolagus cuniculus. Nature of the assay: Percent change in plasma total cholesterol at dose 1 mg/Kg in rabbits. The assay is classed as functional. The method in brief: as §3
For assay [15], the target named is T2, Sterol O-acyltransferase 1 (Rattus norvegicus). Nature of the assay: Compound at 25 mg/Kg was tested for the inhibition of rat liver microsomal Acyl coenzyme A:cholesterol acyltransferase 1 in plasma drawn from chow fed rabbits. The assay is classed as cell-free. The method in brief: as §2
Assay [16] deals with Oryctolagus cuniculus. Nature of the assay: Percent change in plasma total cholesterol at dose 5 mg/Kg in rabbits. It is filed as functional. In a few lines:
as §3

Assay [17] deals with Oryctolagus cuniculus. Kind of assay: Percent change in plasma triglyceride levels at dose 1 mg/Kg in rabbits. It is filed as functional. In a few lines: as §3
Another assay concerns Canis familiaris. Nature of the assay: CDOG represents the C-fed female Beagle dog model, data expressed as percent change in TC relative to untreated controls at compound concentration of 10 mg/Kg. It is filed as functional, Canis lupus familiaris. The method in brief: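 Cholesterol-fed female Beagle dogs given bulk drug in capsules daily before meals for 1 week at 10 mg/kg. Plasma total cholesterol compared before and after treatment.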

Assay [18] addresses T2, Sterol O-acyltransferase 1 (Rattus norvegicus). Nature of the assay: Compound at 1 mg/Kg was tested for the inhibition of rat liver microsomal Acyl coenzyme A:cholesterol acyltransferase 1 in plasma drawn from chow fed rabbits. It is filed as cell-free.
Assay [19] has as its system Oryctolagus cuniculus. Kind of assay: Percent change in lesion coverage relative to control in the thoracic aorta at dose 1 mg/Kg in rabbits. The assay is classed as functional. The method in brief:
as §3

Assay [20] has as its system Oryctolagus cuniculus. Kind of assay: Percent change in TC relative to untreated controls at 25 mg/Kg in cholesterol fed rabbits (CFR).

As for `CCCCCCCCCCCCc1nnc(C(C(=O)Nc2c(OC)cc(OC)cc2OC)c2ccccc2)o1` (stereo not given), the IC50 in [1] stood at 0.017 µM; in assay [4], 0.048 µM. Also, the results for the DeltaTC with Rattus norvegicus [2] and in the assay with Rattus norvegicus [3] were -57% and -64%, respectively. For the same molecule, the CPCC in the assay filed under Rattus norvegicus [5] is on record as -39. In assay [6], this molecule yielded an inhibition of 21%.
`CCCCCCCCCCC(C)(C)C(=O)Nc1c(OC)cc(OC)cc1OC` [CL-976]: the DeltaTC is -7% in the assay with Oryctolagus cuniculus [7] and -24% in the assay on Oryctolagus cuniculus [8]. Besides, the Activity in the assay on Oryctolagus cuniculus [9] is -41%.
For the molecule `CCCCCCCCCCCCc1cc(C(C(=O)Nc2ccc(F)cc2F)c2ccccc2)no1` (stereo not given), the IC50 in [1] came out at 0.1 µM. For the same molecule, in the assay on Rattus norvegicus [2], the DeltaTC was -29%.
For `CCCCCCCCCCCCc1cc(C2(C(=O)Nc3c(OC)cc(OC)cc3OC)CCCC2)no1` the same measures were 0.1 µM and -29%.
On to `CCCCCCCCCCCCc1cc(C(C(=O)Nc2c(OC)cc(OC)cc2OC)c2ccccc2)no1` (stereo not given), for which the inhibition was 68% in [10], 92% in assay [15], 0% in assay [18] and 92% in assay [6]. Moreover, the IC50 in [1] is 0.022 µM; in [4], 0.31 µM. Further, in the assay with Oryctolagus cuniculus [11], the DeltaTG is recorded as 66%. For the same molecule, the DeltaTC in the assay on Rattus norvegicus [2] was -72%; with Oryctolagus cuniculus [7], 157%; in the assay on Oryctolagus cuniculus [13] it was -66%; in the assay on Oryctolagus cuniculus [14] it was -17%; in the assay with Oryctolagus cuniculus [8] it was -27%; in the assay on Rattus norvegicus [3], -50%. The DeltaTC is on record as -27% with Oryctolagus cuniculus [16] and 24% with Oryctolagus cuniculus [17]. Also, the Activity was -29% in the assay with Oryctolagus cuniculus [12], -36% in the assay on Oryctolagus cuniculus [9] and -20% with Oryctolagus cuniculus [19]. Also, the CDOG in the assay with Canis familiaris was -44. Besides, the CPCC in the assay filed under Rattus norvegicus [5] is listed as -61.
`CCCCCCCCCCCCc1cn(C(C(=O)Nc2c(OC)cc(OC)cc2OC)c2ccccc2)cn1` (stereo not given): the IC50 in assay [1] worked out at 0.11 µM. Further, the DeltaTC is reported as -62% in the assay with Rattus norvegicus [2] and -43% in the assay on Rattus norvegicus [3].
`CCCCCCCCCCCCc1cc(C(C(=O)Nc2c(OC)cc(OC)cc2OC)c2ccccc2)on1` (stereo not given): the inhibition in assay [10] is 46%; in assay [15] it was 94%; in [18], 0%; in [6] it was 94%. The IC50 came to 0.015 µM in [1] and 0.17 µM in assay [4]. For the same molecule, in the assay on Oryctolagus cuniculus [11], the DeltaTG was determined as 111%. Further, the DeltaTC in the assay with Rattus norvegicus [2] was -68%; in the assay on Oryctolagus cuniculus [7], 168%; in the assay with Oryctolagus cuniculus [13], -64%; in the assay with Oryctolagus cuniculus [14], -26%; with Oryctolagus cuniculus [8], -26%; with Rattus norvegicus [3], -68%. Besides, the DeltaTC was -32% with Oryctolagus cuniculus [16], 1% in the assay on Oryctolagus cuniculus [17] and -76% in the assay on Oryctolagus cuniculus [20]. In addition, the Activity is -46% in the assay with Oryctolagus cuniculus [12], -32% in the assay with Oryctolagus cuniculus [9] and -53% with Oryctolagus cuniculus [19]. Also, the CDOG in the assay with Canis familiaris is reported as -44. The CPCC in the assay listed under Rattus norvegicus [5] is on record as -65.
Consider `CCCCCCCCCCCCc1cn(C(C(=O)Nc2c(OC)cc(OC)cc2OC)c2ccccc2)nn1` (stereo not given), for which the IC50 in assay [1] is 0.022 µM; in assay [4] it was 0.054 µM. Moreover, the DeltaTC with Rattus norvegicus [2] is on record as -69%; in the assay with Rattus norvegicus [3], -66%. For the same molecule, the inhibition in assay [6] was determined as 12%.
On to `CCCCCCCCCCCCc1cc(C(C(=O)Nc2c(C(C)C)cccc2C(C)C)c2ccccc2)no1` (stereo not given), for which half-maximal inhibition in assay [1] (IC50) required 0.024 µM.
Take `CCCCCCCCCCCCc1cc(CC(=O)Nc2c(OC)cc(OC)cc2OC)on1`: half-maximal inhibition in assay [1] (IC50) required 0.032 µM. The figures for the DeltaTC with Rattus norvegicus [2] and in the assay on Rattus norvegicus [3] were -59% and -42%, respectively.
In assay [1], `CCCCCCCCCCCCc1nc(C(C(=O)Nc2c(OC)cc(OC)cc2OC)c2ccccc2)no1` (stereo not given) had an IC50 of 0.031 µM. Further, the DeltaTC in the assay with Rattus norvegicus [2] was -54%; in the assay with Rattus norvegicus [3], -56%.
In turn, `CCCCCCCCCCCCc1cnn(C(C(=O)Nc2c(OC)cc(OC)cc2OC)c2ccccc2)c1` (stereo not given) showed an IC50 in assay [1] of 0.046 µM. For the same molecule, the DeltaTC with Rattus norvegicus [2] was -72%; in the assay on Rattus norvegicus [3], -59%.
As to `CCCCCCCCCCCCc1cc(C(C(=O)Nc2c(C(C)C)cccc2C(C)C)c2ccccc2)on1` (stereo not given), the IC50 in assay [1] stood at 0.019 µM. Also, the DeltaTC with Rattus norvegicus [2] is -52%; in the assay with Rattus norvegicus [3] it was -10%.
Molecule `CCCCCCCCCCCCc1cc(C(C)(C)C(=O)Nc2c(OC)cc(OC)cc2OC)no1` displayed an IC50 in [1] of 0.15 µM. Moreover, the DeltaTC in the assay with Rattus norvegicus [2] is recorded as -40%.
In turn, `CCCCCCCCCCCCc1nnc(C(C(=O)Nc2c(C(C)C)cccc2C(C)C)c2ccccc2)o1` (stereo not given) returned an IC50 in [1] of 0.014 µM. Besides, the results for the DeltaTC in the assay on Rattus norvegicus [2] and with Rattus norvegicus [3] were -64% and -23%, respectively.
`CCCCCCCCCCCCc1cc(C(C(=O)Nc2ccc(F)cc2F)c2ccccc2)on1` (stereo not given) came in with an IC50 in [1] of 0.051 µM. Besides, the DeltaTC in the assay with Rattus norvegicus [2] is -50%.
`CCCCCCCCCCCCc1noc(C(C(=O)Nc2c(OC)cc(OC)cc2OC)c2ccccc2)n1` (stereo not given) came in with an IC50 in assay [1] of 0.031 µM. Moreover, the DeltaTC in the assay with Rattus norvegicus [2] is given as -60%; in the assay with Rattus norvegicus [3], -58%.
